In ChEMBL document CHEMBL1141000, “cis-Nitromethylene neonicotinoids as new nicotinic family: synthesis, structural diversity, and insecticidal evaluation of hexahydroimidazo[1,2-alpha]pyridine” (2008):
In brackets after ≈: the same amount, converted by molar mass.

What was measured:
Format in all cases: functional
Aphis craccivora [1] = test: Insecticidal activity against Aphis craccivora assessed as mortality at 500 mg/L
Aphis craccivora [2] = test: Insecticidal activity against Aphis craccivora
Nilaparvata lugens [3] = test: Insecticidal activity against imidacloprid-sensitive Nilaparvata lugens
In short: (§1)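 Nilaparvata lugens (brown planthopper), sensitive and imidacloprid-resistant strains tested separately, using a protocol similar to the pea aphid bioassay. Activity expressed as LC50 (mg/L).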

Nilaparvata lugens [4] = test: Insecticidal activity against imidacloprid-resistant Nilaparvata lugens; in short: as §1

SMILES	Activity (Aphis craccivora [1]) [%]	LC50 (Aphis craccivora [2]) [mg/L]	LC50 (Nilaparvata lugens [3]) [mg/L]	LC50 (Nilaparvata lugens [4]) [mg/L]
CCOC1CC(C)C([N+](=O)[O-])=C2N(Cc3ccc(Cl)nc3)CCN21 (stereo unspecified)	100	65.4 (≈ 185 µM)		
CC1CC(OCCO)N2CCN(Cc3ccc(Cl)nc3)C2=C1[N+](=O)[O-] (stereo unspecified)	0			
CC(C)COC1CC(C)C([N+](=O)[O-])=C2N(Cc3ccc(Cl)nc3)CCN21 (stereo unspecified)	0			
CC1CC(OC2CCCCC2)N2CCN(Cc3ccc(Cl)nc3)C2=C1[N+](=O)[O-] (stereo unspecified)	0			
CCCC1CC(O)N2CCN(Cc3ccc(Cl)nc3)C2=C1[N+](=O)[O-] (stereo unspecified)	25			
CC(C)C1CC(O)N2CCN(Cc3ccc(Cl)nc3)C2=C1[N+](=O)[O-] (stereo unspecified)	0			
CCCCC1CC(O)N2CCN(Cc3ccc(Cl)nc3)C2=C1[N+](=O)[O-] (stereo unspecified)	85			
CC1CC(O)N2CCN(Cc3ccc(Cl)nc3)C2=C1[N+](=O)[O-] (stereo unspecified)	100	31.5 (≈ 97 µM)	20.7 (≈ 63.8 µM)	7.36 (≈ 22.7 µM)
CCCCOC1CC(C)C([N+](=O)[O-])=C2N(Cc3ccc(Cl)nc3)CCN21 (stereo unspecified)	58.4			
CCOC1CC(C(C)C)C([N+](=O)[O-])=C2N(Cc3ccc(Cl)nc3)CCN21 (stereo unspecified)	72			
CC(C)OC1CC(c2ccccc2)C([N+](=O)[O-])=C2N(Cc3ccc(Cl)nc3)CCN21 (stereo unspecified)	0			
O=[N+]([O-])C1=C2N(Cc3ccc(Cl)nc3)CCN2C(O)CC1c1ccccc1 (stereo unspecified)	30			
CC(C)OC1C(C)CC([N+](=O)[O-])=C2N(Cc3ccc(Cl)nc3)CCN21 (stereo unspecified)	67			
CCCOC1CC(C)C([N+](=O)[O-])=C2N(Cc3ccc(Cl)nc3)CCN21 (stereo unspecified) [PAICHONGDING]	100	33.7 (≈ 91.8 µM)	7.35 (≈ 20 µM)	7.2 (≈ 19.6 µM)
CCCOC1CC(c2ccccc2)C([N+](=O)[O-])=C2N(Cc3ccc(Cl)nc3)CCN21 (stereo unspecified)	45			
CCC1CC(O)N2CCN(Cc3ccc(Cl)nc3)C2=C1[N+](=O)[O-] (stereo unspecified)	100	61 (≈ 180 µM)		
COC1CC(c2ccccc2)C([N+](=O)[O-])=C2N(Cc3ccc(Cl)nc3)CCN21 (stereo unspecified)	50			
CC1C([N+](=O)[O-])=C2N(Cc3ccc(Cl)nc3)CCN2C(O)C1C (stereo unspecified)	50			
CCOC1CC(c2ccccc2)C([N+](=O)[O-])=C2N(Cc3ccc(Cl)nc3)CCN21 (stereo unspecified)	89			
CCCOC1CC(CCC)C([N+](=O)[O-])=C2N(Cc3ccc(Cl)nc3)CCN21 (stereo unspecified)	82			

SMILES	Activity (Aphis craccivora [1]) [%]	LC50 (Aphis craccivora [2]) [mg/L]	LC50 (Nilaparvata lugens [3]) [mg/L]	LC50 (Nilaparvata lugens [4]) [mg/L]
CC(C)OC1CC(C)C([N+](=O)[O-])=C2N(Cc3ccc(Cl)nc3)CCN21 (stereo unspecified)	100	96.2 (≈ 262 µM)	5.57 (≈ 15.2 µM)	6.33 (≈ 17.3 µM)
CC1CC(OCCCl)N2CCN(Cc3ccc(Cl)nc3)C2=C1[N+](=O)[O-] (stereo unspecified)	100	74.7 (≈ 193 µM)		
O=[N+]([O-])/N=C1\NCCN1Cc1ccc(Cl)nc1 [IMIDACLOPRID]	100	7.9 (≈ 30.9 µM)	0.14 (≈ 0.548 µM)	19.7 (≈ 77.2 µM)
CCCC1CC(OCC)N2CCN(Cc3ccc(Cl)nc3)C2=C1[N+](=O)[O-] (stereo unspecified)	95			
O=[N+]([O-])C1=C2N(Cc3ccc(Cl)nc3)CCN2C(O)C2CCCCC12 (stereo unspecified)	0			
CCCC1CC(OC(C)C)N2CCN(Cc3ccc(Cl)nc3)C2=C1[N+](=O)[O-] (stereo unspecified)	79			
COC1C(C)CC([N+](=O)[O-])=C2N(Cc3ccc(Cl)nc3)CCN21 (stereo unspecified)	73			
CCCC1CC(OC)N2CCN(Cc3ccc(Cl)nc3)C2=C1[N+](=O)[O-] (stereo unspecified)	89			
CC1CC([N+](=O)[O-])=C2N(Cc3ccc(Cl)nc3)CCN2C1O (stereo unspecified)	70			
CC1CC(OCc2ccccc2)N2CCN(Cc3ccc(Cl)nc3)C2=C1[N+](=O)[O-] (stereo unspecified)	94			
CCC1CC(OC(C)C)N2CCN(Cc3ccc(Cl)nc3)C2=C1[N+](=O)[O-] (stereo unspecified)	100	88.9 (≈ 233 µM)		
CCC1C([N+](=O)[O-])=C2N(Cc3ccc(Cl)nc3)CCN2C(O)C1C (stereo unspecified)	0			
CCC(C)OC1CC(C)C([N+](=O)[O-])=C2N(Cc3ccc(Cl)nc3)CCN21 (stereo unspecified)	0			
C=CCOC1CC(C)C([N+](=O)[O-])=C2N(Cc3ccc(Cl)nc3)CCN21 (stereo unspecified)	100			
COC1CC(C)C([N+](=O)[O-])=C2N(Cc3ccc(Cl)nc3)CCN21 (stereo unspecified)	100	50 (≈ 148 µM)		
CCCOC1CC(CC)C([N+](=O)[O-])=C2N(Cc3ccc(Cl)nc3)CCN21 (stereo unspecified)	100	86.4 (≈ 227 µM)		
CCOC1CC(CC)C([N+](=O)[O-])=C2N(Cc3ccc(Cl)nc3)CCN21 (stereo unspecified)	100	48.9 (≈ 133 µM)		
CCC1CC(OC)N2CCN(Cc3ccc(Cl)nc3)C2=C1[N+](=O)[O-] (stereo unspecified)	90		1.07 (≈ 3.03 µM)	8.87 (≈ 25.1 µM)
CC1(O)CCC([N+](=O)[O-])=C2N(Cc3ccc(Cl)nc3)CCN21 (stereo unspecified)	90			
O=[N+]([O-])C1=C2N(Cc3ccc(Cl)nc3)CCN2C(O)CC1c1ccc([N+](=O)[O-])cc1 (stereo unspecified)	0			
